{"data": "Measured values collected from several papers", "note": "Each line is one published result; the experiments were not run side by side."}
{"SMILES": "CN1CCN(C[C@H]2CCCN(c3nccc4[nH]c(-c5cc(F)cc(F)c5)nc34)C2)CC1", "method": "shake flask", "matrix": "aqueous buffer", "pH": "pH 6.5", "solubility": "> 200 µM"}
{"SMILES": "COc1cc(C(=O)O)cc(OC)c1O", "matrix": "water", "time": "72 h", "temperature": "25 °C", "solubility": "7400 µM"}
{"SMILES": "CN1CCN(C2=Nc3cc(Cl)ccc3Nc3ccccc32)CC1", "matrix": "FaSSIF", "time": "24 h", "pH": "pH 7.4", "temperature": "37 °C", "solubility": "350 µg/mL"}
{"SMILES": "Cc1ccc(Nc2nc(NCc3ccccc3)c3ccccc3n2)cc1F", "matrix": "aqueous buffer", "pH": "pH 5", "solubility": "0.13 µg/mL"}
{"SMILES": "O=C(Nc1cc(F)ccc1C(=O)O)c1ccc(-c2ccccc2)cc1", "method": "shake flask", "matrix": "aqueous buffer", "time": "24 h", "pH": "pH 6.5", "temperature": "25 °C", "solubility": "5 µM"}
{"SMILES": "O=C(Nc1c2c(cc3c1CCC3)CCC2)NS(=O)(=O)/C=C/c1nccs1", "matrix": "simulated gastric fluid", "time": "24 h", "temperature": "37 °C", "notes": "acidic", "solubility": "< 5 µg/mL"}
{"SMILES": "Brc1cccc2c(NCc3ccccc3)nc(NCc3ccccc3)nc12", "matrix": "aqueous buffer", "pH": "pH 7.4", "solubility": "< 0.01 µg/mL"}
{"SMILES": "CC(C)CC(=O)N1CCC[C@H](COc2cccc3c2C(N)=NS(=O)(=O)N3)C1", "matrix": "ethanol", "solubility": "1230 µM"}
{"SMILES": "FC(F)(F)c1ccc2c(c1)nc(N1CCNCC1)n2Cc1ccccc1", "method": "shake flask", "matrix": "aqueous buffer", "time": "20 h", "pH": "pH 6.5", "temperature": "25 °C", "solubility": "200 µM"}
{"SMILES": "Cc1cc(Nc2cccc(Cl)c2)n2nc(C(C)(F)F)nc2n1", "method": "nephelometry", "matrix": "aqueous buffer", "pH": "pH 6.5", "solubility": "77 to 150 µM"}
{"SMILES": "CC(C)Oc1ccc2cc(-c3nn(C(C)(C)C)c(N)c3C(N)=O)cnc2c1", "matrix": "PBS", "pH": "pH 6.5", "temperature": "25 °C", "solubility": "> 100 µM"}
{"SMILES": "Cl.NC1CCN(c2nc3cc(Cl)ccc3n2Cc2ccccc2)CC1", "method": "shake flask", "matrix": "aqueous buffer", "time": "20 h", "pH": "pH 6.5", "temperature": "25 °C", "solubility": "> 150 µM"}
{"SMILES": "CNc1nc2ccccc2n2c(-c3cccc(OC)c3)cnc12", "method": "HPLC", "matrix": "ethanol", "solubility": "500 µg/mL"}
{"SMILES": "O=C(CCCCCCC(=O)Nc1ccccc1)NO", "matrix": "simulated gastric fluid", "time": "48 h", "pH": "pH 2", "temperature": "25 °C", "notes": "acidic", "solubility": "160 µg/mL"}
{"SMILES": "CCc1nc2nc(C)cc(Nc3ccc(C(F)(F)F)cc3)n2n1", "method": "nephelometry", "matrix": "aqueous buffer", "pH": "pH 6.5", "solubility": "39 to 78 µM"}
{"SMILES": "Cc1cc(F)cc(Nc2nc(NCc3ccccc3)c3ccccc3n2)c1", "matrix": "aqueous buffer", "pH": "pH 6.2", "solubility": "< 0.01 µg/mL"}
{"SMILES": "CC(C)(C)n1nc(-c2cnc3cc(OCC4CC4)ccc3c2)c(C(N)=O)c1N", "matrix": "PBS", "pH": "pH 6.5", "temperature": "25 °C", "solubility": "26.8 µM"}
{"SMILES": "CCCn1nc(C(=O)N2CCCCC2)c2c1CCC(N1CCc3ccccc3C1)C2 (stereo not shown)", "matrix": "PBS", "time": "16 h", "pH": "pH 7.4", "solubility": "713 µM"}
{"SMILES": "COCCOCCOCc1n(Cc2ccc3ccccc3n2)c2ccccc2[n+]1Cc1ccc2ccccc2n1.[Cl-]", "matrix": "water", "solubility": "> 40000 µg/mL"}
{"SMILES": "Cc1cc(Nc2ccc(Cl)cc2)n2nc(C(C)(F)F)nc2n1", "method": "nephelometry", "matrix": "aqueous buffer", "pH": "pH 6.5", "solubility": "77 to 150 µM"}
{"SMILES": "CC(C)[C@@H]1CC[C@@H](C)CC1=O", "matrix": "PBS", "time": "48 h", "pH": "pH 7.4", "temperature": "25 °C", "solubility": "3000 µM"}
{"SMILES": "CC[C@H](C)[C@H](NC(=O)[C@H](CCCNC(=N)N)NC(=O)[C@H](CCC(=O)O)NC(C)=O)C(=O)N[C@H]1CSSC[C@@H](C(=O)N[C@H](C(N)=O)[C@@H](C)O)NC(=O)[C@H](CCCNC(=N)N)NC(=O)[C@H](Cc2c[nH]cn2)NC(=O)[C@H](C)NC(=O)CNC(=O)[C@H](Cc2c[nH]c3ccccc23)NC(=O)[C@H](CC(=O)O)NC(=O)[C@H](CCC(N)=O)NC(=O)[C@H](Cc2c[nH]c3ccccc23)NC(=O)[C@H](C(C)C)NC1=O", "matrix": "PBS", "pH": "pH 7.4", "solubility": "4290 µg/mL"}
{"SMILES": "COCc1nc2nc(C)cc(Nc3ccc(S(F)(F)(F)(F)F)cc3)n2n1", "method": "nephelometry", "matrix": "aqueous buffer", "pH": "pH 6.5", "solubility": "63 to 130 µM"}
{"SMILES": "COc1ccccc1C(=O)Nc1cccc(NC(=O)c2cccc(C)c2)c1", "matrix": "aqueous buffer", "pH": "pH 7.4", "solubility": "0.47 µM"}
{"SMILES": "CC(C)Cc1ccc(C(C)C(=O)O)cc1 (stereo not shown)", "matrix": "PBS", "pH": "pH 7.4", "solubility": "4580 µg/mL"}
{"SMILES": "O=C1NCCc2nc(OCc3cccc(F)c3)ccc21", "matrix": "FaSSIF", "time": "24 h", "pH": "pH 7.2", "solubility": "114 µM"}
{"SMILES": "CCOc1ccc2cc(-c3nn(C(C)(C)C)c(N)c3C(N)=O)ccc2n1", "matrix": "PBS", "pH": "pH 6.5", "temperature": "25 °C", "solubility": "83.5 µM"}
{"SMILES": "OCCOc1cccc2c(NCc3ccccc3)nc(N3CCOc4ccccc43)nc12", "matrix": "aqueous buffer", "pH": "pH 7.4", "solubility": "0.43 µg/mL"}
{"SMILES": "COc1cc(OC)cc(N(CCNC(C)C)c2ccc3ncc(-c4cnn(C)c4)nc3c2)c1", "matrix": "aqueous buffer", "pH": "pH 7.65", "solubility": "150 µg/mL"}
{"SMILES": "Nc1cccc(S(=O)(=O)N2CCCN(S(=O)(=O)c3ccc4c(c3)OCCO4)CC2)c1", "matrix": "aqueous buffer", "solubility": "29 µg/mL"}
{"SMILES": "COCc1nn(Cc2ccc(Cn3ccccc3=O)cc2)cc1C(=O)NCc1c(F)ccc(OC)c1F", "matrix": "FaSSIF", "time": "4 h", "pH": "pH 1.6", "solubility": "9 µg/mL"}
{"SMILES": "CN1CCN([C@H]2CC[C@H](Nc3nccc4[nH]c(-c5cc(F)cc(F)c5)nc34)CC2)CC1", "method": "shake flask", "matrix": "aqueous buffer", "pH": "pH 6.5", "solubility": "> 200 µM"}
{"SMILES": "N=C(N)NCc1ccc(NC(=O)c2ccc(C(=O)Nc3ccc(C4=CCN(C(=N)N)CC4)cc3)cn2)cc1", "method": "shake flask", "matrix": "aqueous buffer", "pH": "pH 7.4", "solubility": "4.5 µg/mL"}
{"SMILES": "COc1c(Cl)cccc1Nc1nc(NCc2ccccc2)c2ccccc2n1", "matrix": "aqueous buffer", "pH": "pH 5", "solubility": "0.5 µg/mL"}
{"SMILES": "Cc1cc2[nH]c(-c3cc(F)cc(F)c3)nc2c(N2CCC(CN3CCN(C)CC3)CC2)n1", "method": "shake flask", "matrix": "aqueous buffer", "pH": "pH 6.5", "solubility": "> 200 µM"}
{"SMILES": "COc1cccc(OC)c1-c1cc(C(=O)N[C@@H](CC(C)C)C(=O)O)nn1-c1ccnc2cc(Cl)ccc12", "matrix": "aqueous buffer", "pH": "pH 7.4", "solubility": "> 155 µg/mL"}
{"SMILES": "NC1CCN(c2nccc3[nH]c(-c4ccc(F)c(F)c4)nc23)CC1", "method": "shake flask", "matrix": "aqueous buffer", "pH": "pH 6.5", "solubility": "> 200 µM"}
{"SMILES": "CCCCCCCCCCCCN1CCCC1=O", "matrix": "PBS", "time": "48 h", "pH": "pH 7.4", "temperature": "25 °C", "solubility": "21 µM"}
{"SMILES": "c1ccc(CNc2nc(N3CCNc4ccccc43)nc3ccccc23)cc1", "matrix": "aqueous buffer", "pH": "pH 6.2", "solubility": "18 µg/mL"}
{"SMILES": "COc1cccc(OC)c1-c1nc(C(=O)N[C@@H](CC(C)C)C(=O)O)cn1-c1cccc2ccccc12", "matrix": "aqueous buffer", "pH": "pH 6.2", "solubility": "> 145 µg/mL"}
{"SMILES": "CC(C)C[C@H](NC(=O)[C@H](CCc1ccccc1)NC(=O)CN1CCOCC1)C(=O)N[C@@H](Cc1ccccc1)C(=O)N[C@@H](CC(C)C)C(=O)[C@@]1(C)CO1", "matrix": "PBS", "time": "24 h", "pH": "pH 7.4", "solubility": "1.12 µg/mL"}
{"SMILES": "CCCOC(=O)c1ccc(N)cc1", "matrix": "PBS", "pH": "pH 7.4", "solubility": "749 µg/mL"}
{"SMILES": "O=C(Nc1ccc(S(=O)(=O)N2CCC(Cl)CC2)cc1)c1ccc([N+](=O)[O-])o1", "matrix": "PBS", "pH": "pH 7.4", "solubility": "9.4 µM"}
{"SMILES": "CNC(=O)c1ccc(N(Cc2ccc(C3CCCCC3)cn2)C(=O)[C@H]2CCN2S(=O)(=O)c2c(F)c(F)c(F)c(F)c2F)cc1O", "matrix": "simulated intestinal fluid", "solubility": "131 µg/mL"}
{"SMILES": "Cl.Clc1ccc2c(nc(N3CCNCC3)n2Cc2ccccc2)c1Cl", "method": "shake flask", "matrix": "aqueous buffer", "time": "20 h", "pH": "pH 6.5", "temperature": "25 °C", "solubility": "70 µM"}
{"SMILES": "CCOc1ccc2cc(-c3nn(CC(C)(C)CO)c(N)c3C(N)=O)cnc2c1", "matrix": "PBS", "pH": "pH 6.5", "temperature": "25 °C", "solubility": "> 100 µM"}
{"SMILES": "Cl.Clc1ccc2c(nc(N3CCNCC3)n2Cc2ccccc2)c1-c1ccncc1", "method": "shake flask", "matrix": "aqueous buffer", "time": "20 h", "pH": "pH 6.5", "temperature": "25 °C", "solubility": "200 µM"}
{"SMILES": "CCc1nc2nc(C)cc(Nc3cccc(Cl)c3)n2n1", "method": "nephelometry", "matrix": "aqueous buffer", "pH": "pH 6.5", "solubility": "170 to 350 µM"}
{"SMILES": "COc1cc(NC(=O)c2ccc(C3=CCN(C(=N)N)CC3)c(F)c2)ccc1C1=CCN(C(=N)N)CC1", "method": "shake flask", "matrix": "aqueous buffer", "pH": "pH 7.4", "solubility": "1210 µg/mL"}
{"SMILES": "Cc1c(F)cccc1NC(=O)Nc1ccc(Cl)c(S(=O)(=O)[C@H]2CCCNC2)c1O", "matrix": "aqueous buffer", "time": "4 h", "pH": "pH 10", "solubility": "68 µg/mL"}
{"SMILES": "O=C(O)c1ccc(-c2nnc(-c3ncccn3)nn2)cc1", "matrix": "water", "solubility": "≤ 200 µM"}
{"SMILES": "Brc1cccc(Nc2nc(NCc3ccccc3)c3ccccc3n2)c1", "matrix": "aqueous buffer", "pH": "pH 5", "solubility": "0.03 µg/mL"}
{"SMILES": "Cc1c(N(C)C)c(=O)n(-c2ccccc2)n1C", "matrix": "PBS", "pH": "pH 7.4", "solubility": "46300 µg/mL"}
{"SMILES": "COc1cccc2c(NCc3ccccc3)nc(N3CCNc4ccccc43)nc12", "matrix": "aqueous buffer", "pH": "pH 5", "solubility": "28.2 µg/mL"}
{"SMILES": "COc1ccc(N2CCN(CCCNC(=O)Cn3c(=O)c4cccn4c4c(C)ccnc43)CC2)cc1", "matrix": "aqueous buffer", "pH": "pH 7.4", "solubility": "12.4 µg/mL"}
